Blank lines part the entries; values can stand above or below the molecule they belong to.
Columns and labels:
[1] = tested on: T. cruzi amastigotes (Tulahuen C4) in infected L6 myoblasts; assay: In vitro growth inhibition of T. cruzi amastigotes in infected L6 myoblasts; format: cell-based; details: for reduction of antichagasic activity compared to 5: compared to compound 5; for reduction of antichagasic activity compared to 3-nitrotriazole counterpart: 2-nitroimidazole analog vs 3-nitrotriazole counterpart (13 vs 9; 14 vs 11); for IC50: Trypanosoma cruzi, TULAHUEN, L6, read-out: T. cruzi IC-50
[2] = tested on: L. donovani axenic amastigotes (MHOM-ET-67/L82); assay: In vitro growth inhibition of axenically cultured L. donovani amastigotes; format: cell-based, Leishmania donovani; details: for IC50: Leishmania donovani, read-out: L.don. axen. IC-50; for SI (L.don. axen.): SI = IC50 in L6 cells / IC50 in L. donovani
[3] = tested on: T. b. rhodesiense bloodstream form trypomastigotes (STIB 900); assay: In vitro growth inhibition of T. b. rhodesiense bloodstream form trypomastigotes; format: cell-based, Trypanosoma b. rhodesiense; details: for activity designation against T.b. rhodesiense: TDR criteria on IC50; for reduction of anti-HAT activity compared to 3-nitrotriazole counterpart: 2-nitroimidazole analog vs 3-nitrotriazole counterpart (13 vs 9; 14 vs 11); for IC50: Trypanosoma brucei, RHODESIENSE|STIB900, read-out: T.b.rhod. IC-50; for SI (T.b.rhod.): SI = IC50 in L6 cells / IC50 in T.b. rhodesiense
[4] = Cytotoxicity assessment using L6 cells; format: cell-based; details: rat, L6 cells (rat skeletal myoblasts)
Summary of the method: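 Rat skeletal myoblasts (L6) were tested for growth inhibition as the host-cell toxicity counterpart to the parasite assays. IC50 was calculated by linear regression from sigmoidal dose-inhibition curves. Values are means of two independent assays, varying by less than ±50%.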

SMILES: Cl.Cl.O=[N+]([O-])c1ncn(CCCN2CCN(c3ncccn3)CC2)n1 [Compound 4, 2-{4-[3-(3-nitro-1H-1,2,4-triazol-1-yl)propyl]piperazin-1-yl}pyrimidine dihydrochloride]
reduction of antichagasic activity compared to 5 [1]: 2 fold

IC50 [2]: 7.3 µM
SMILES: O=[N+]([O-])c1nccn1CCCCNc1nc2ccc(Cl)cc2s1 [Compound 20, 6-chloro-N-[4-(2-nitro-1H-imidazol-1-yl)butyl]-1,3-benzothiazol-2-amine]

SMILES: O=[N+]([O-])c1ncn(CCCNc2nc3ccc(Cl)cc3s2)n1 [Compound 15, 6-chloro-N-[3-(3-nitro-1H-1,2,4-triazol-1-yl)propyl]-1,3-benzothiazol-2-amine]
activity designation against L. donovani ([2]; TDR criteria on IC50): moderately active (IC50 = 1.0-6.0 μM)
activity designation against T.b. rhodesiense [3]: active

SMILES: Cl.Cl.Cl.Cl.O=[N+]([O-])c1ncn(CCCN2CCN(c3ccc(Cl)c(Cl)c3)CC2)n1 [Compound 7, 1-(3,4-dichlorophenyl)-4-[3-(3-nitro-1H-1,2,4-triazol-1-yl)propyl]piperazine dihydrochloride]
activity designation against T.b. rhodesiense [3]: active

SMILES: O=[N+]([O-])c1ncn(CCCN2CCN(c3ccncc3)CC2)n1 [Compound 6, 1-[3-(3-nitro-1H-1,2,4-triazol-1-yl)propyl]-4-(pyridin-4-yl)piperazine]
reduction of antichagasic activity compared to 5 [1]: more than 10 fold

SMILES: COc1ccc(N2CCN(CCCn3ccnc3[N+](=O)[O-])CC2)cc1.Cl.Cl [Compound 13, 1-(4-methoxyphenyl)-4-[3-(2-nitro-1H-imidazol-1-yl)propyl]piperazine dihydro-chloride]
reduction of anti-HAT activity compared to 3-nitrotriazole counterpart [3]: ~2 fold
reduction of antichagasic activity compared to 3-nitrotriazole counterpart [1]: about 62 fold

SMILES: Cl.Cl.O=[N+]([O-])c1ncn(CCCN2CCN(Cc3ccc(C(F)(F)F)cc3)CC2)n1 [Compound 1]
IC50 [2]: 58.1 µM
SI (L.don. axen.) [2]: >3
IC50 [4]: > 191 µM
IC50 [3]: 1.38 µM
IC50 [1]: 0.34 µM

SMILES: Cl.Cl.O=[N+]([O-])c1ncn(CCCN2CCN(c3ccc(C(F)(F)F)cc3)CC2)n1 [Compound 3]
IC50 [2]: 25.9 µM
SI (L.don. axen.) [2]: 2
SI (T.b.rhod.) [3]: 10
IC50 [3]: 5.33 µM
IC50 [1]: 0.04 µM

SMILES: Cl.Cl.O=[N+]([O-])c1ncn(CCCCN2CCN(Cc3ccc(C(F)(F)F)cc3)CC2)n1 [Compound 2]
IC50 [2]: 44.5 µM
SI (L.don. axen.) [2]: 3
SI (T.b.rhod.) [3]: 99
IC50 [3]: 1.2 µM
IC50 [1]: 0.412 µM

SMILES: O=[N+]([O-])c1ncn(CCCCNc2nc3ccc(Cl)cc3s2)n1 [Compound 17, 6-chloro-N-[4-(3-nitro-1H-1,2,4-triazol-1-yl)butyl]-1,3-benzothiazol-2-amine]
activity designation against T.b. rhodesiense [3]: active

SMILES: COc1ccc(N2CCN(CCCn3cnc([N+](=O)[O-])n3)CC2)cc1 [Compound 9, 1-(4-methoxyphenyl)-4-[3-(3-nitro-1H-1,2,4-triazol-1-yl)propyl]piperazine dihydro-chloride]
IC50 [4]: 125 µM

SMILES: Cl.Cl.Cl.Cl.O=[N+]([O-])c1nccn1CCCN1CCN(Cc2ccc(Cl)c(Cl)c2)CC1 [Compound 14, 1-[(3,4-dichlorophenyl)methyl]-4-[3-(2-nitro-1H-imidazol-1-yl)propyl]piperazine dihydrochloride]
reduction of anti-HAT activity compared to 3-nitrotriazole counterpart [3]: ~14 fold
reduction of antichagasic activity compared to 3-nitrotriazole counterpart [1]: about 33 fold

From PMC3873001 (Bioorganic & medicinal chemistry, 2013)
